Activity calls are given as the source filed them.
Experiments:
[1] = molecular target: Casein kinase II subunit beta (Homo sapiens) (UniProt P67870); assay: Binding affinity to CK2beta at 150 uM followed by UV irradiation for 30 mins with Wood's glass filtered medium pressure mercury arc light by SDS-PAGE based pull down assay
Summary of the method: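 CK2 (17.5–70 nM) was mixed with 150 μM BioQ in 400 μL 10 mM PBS pH 7.2 with protease inhibitors, with or without 10 mM MgCl2 and 2 μM ATP. Samples were irradiated 30 min on ice (320–400 nm, peak 365 nm) or left unirradiated. Capture was on streptavidin agarose for 1 h, with washes in lysis buffer or 2% SDS Tris buffer, then boiling, SDS-PAGE and silver staining.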

[2] = test system: Jurkat; assay: Inhibition of heat shock-induced HSP70 expression in human Jurkat cells at 145 uM treated 2 hrs before beat shock challenge measured after 8 hrs by Western blotting; format: functional, cell-based
Summary of the method: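 Jurkat cells (low basal HSP70) got 145 μM compound or DMSO vehicle for 2 h, then a 30 min 43 °C heat shock and 8 h recovery at 37 °C. HSP70 and actin were read by Western blot. Controls were unheated cells and heated cells with no additive.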

[3] = test system: Jurkat; assay: Binding affinity to quercetin binding protein in human Jurkat cells at 150 uM after 30 mins followed by denaturing wash by SDS-PAGE based pull down assay in presence of heat shock; format: cell-based
[4] = test system: Jurkat; assay: Binding affinity to quercetin binding protein in human Jurkat cells at 150 uM followed by UV irradiation for 30 mins with Wood's glass filtered medium pressure mercury arc light before cell lysis measured after denaturing wash by SDS-PAGE based pull down assay
Summary of the method: (§1)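 Jurkat cells were grown in RPMI with 10% FBS (about 15×10^6 cells) and treated 2 h with 150 μM BioQ in 3% aqueous DMSO. They were heat-shocked at 43 °C for 30 min, recovered 1 h at 37 °C, and UV-irradiated (320–400 nm, peak 365 nm, 30 min, 4 °C) before or after sonication lysis. Streptavidin-agarose capture ran 1 h. Beads were washed ≥3× with lysis buffer or 2% SDS Tris pH 7.4, boiled, run on 12% SDS-PAGE and silver-stained.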

[5] = molecular target: T1, Ubiquitin-like modifier-activating enzyme 1 (Homo sapiens) (UniProt P22314); assay: Binding affinity to UBA1 in human Jurkat cells at 150 uM followed by UV irradiation for 30 mins with Wood's glass filtered medium pressure mercury arc light after cell lysis measured after denaturing wash by SDS-PAGE based pull down assay; summary of the method: as §1
T1 sequence (whole entry): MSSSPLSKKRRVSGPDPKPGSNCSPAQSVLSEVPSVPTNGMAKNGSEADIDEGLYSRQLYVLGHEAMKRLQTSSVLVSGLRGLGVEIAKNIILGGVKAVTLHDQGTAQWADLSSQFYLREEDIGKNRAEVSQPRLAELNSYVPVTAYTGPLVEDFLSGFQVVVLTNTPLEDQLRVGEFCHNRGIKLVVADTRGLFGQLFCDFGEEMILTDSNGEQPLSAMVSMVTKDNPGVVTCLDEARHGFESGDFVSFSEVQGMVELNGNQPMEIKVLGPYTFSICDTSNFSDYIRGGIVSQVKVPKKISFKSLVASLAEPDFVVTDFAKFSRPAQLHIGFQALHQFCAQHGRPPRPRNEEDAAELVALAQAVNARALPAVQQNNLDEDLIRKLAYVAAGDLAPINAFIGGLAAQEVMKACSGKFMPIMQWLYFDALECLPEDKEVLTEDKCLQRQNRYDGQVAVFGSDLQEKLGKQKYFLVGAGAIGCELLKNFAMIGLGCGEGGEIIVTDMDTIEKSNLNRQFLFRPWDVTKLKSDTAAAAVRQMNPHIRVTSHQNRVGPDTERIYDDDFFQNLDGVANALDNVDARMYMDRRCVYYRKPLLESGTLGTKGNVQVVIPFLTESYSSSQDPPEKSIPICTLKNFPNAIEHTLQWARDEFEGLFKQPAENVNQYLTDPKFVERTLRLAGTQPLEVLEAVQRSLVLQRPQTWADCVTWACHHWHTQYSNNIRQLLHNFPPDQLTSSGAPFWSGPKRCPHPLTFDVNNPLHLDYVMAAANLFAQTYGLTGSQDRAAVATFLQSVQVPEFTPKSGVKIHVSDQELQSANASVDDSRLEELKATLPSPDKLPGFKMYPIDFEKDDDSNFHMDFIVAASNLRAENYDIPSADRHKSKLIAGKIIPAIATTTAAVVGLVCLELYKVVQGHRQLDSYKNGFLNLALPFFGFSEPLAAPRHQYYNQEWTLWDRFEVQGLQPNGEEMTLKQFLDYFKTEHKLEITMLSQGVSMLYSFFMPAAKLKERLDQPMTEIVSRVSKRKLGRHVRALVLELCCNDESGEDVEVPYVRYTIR

[6] = molecular target: RuvB-like 2 (Homo sapiens) (UniProt Q9Y230); assay: Binding affinity to RUVBL2 in human Jurkat cells at 150 uM followed by UV irradiation for 30 mins with Wood's glass filtered medium pressure mercury arc light after cell lysis measured after denaturing wash by SDS-PAGE based pull down assay; summary of the method: as §1
Sequence of RuvB-like 2 (Homo sapiens) (Q9Y230 whole entry): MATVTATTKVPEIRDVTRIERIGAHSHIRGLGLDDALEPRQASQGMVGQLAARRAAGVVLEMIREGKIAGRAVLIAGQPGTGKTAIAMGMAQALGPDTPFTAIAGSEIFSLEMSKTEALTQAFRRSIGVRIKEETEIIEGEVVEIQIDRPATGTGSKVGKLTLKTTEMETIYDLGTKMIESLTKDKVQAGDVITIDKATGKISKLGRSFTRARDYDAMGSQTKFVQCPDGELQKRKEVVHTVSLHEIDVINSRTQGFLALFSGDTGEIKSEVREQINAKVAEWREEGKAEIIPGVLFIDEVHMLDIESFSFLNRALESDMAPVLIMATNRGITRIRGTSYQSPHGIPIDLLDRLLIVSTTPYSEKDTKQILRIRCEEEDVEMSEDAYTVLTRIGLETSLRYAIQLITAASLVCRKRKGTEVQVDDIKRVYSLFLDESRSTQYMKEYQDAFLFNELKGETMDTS

[7] = molecular target: Heat shock-related 70 kDa protein 2 (Homo sapiens) (UniProt P54652); assay: Binding affinity to HSPA2 in human Jurkat cells at 150 uM followed by UV irradiation for 30 mins with Wood's glass filtered medium pressure mercury arc light prior to cell lysis measured after denaturing wash by SDS-PAGE based pull down assay; summary of the method: as §1
Sequence of Heat shock-related 70 kDa protein 2 (Homo sapiens) (P54652 whole entry): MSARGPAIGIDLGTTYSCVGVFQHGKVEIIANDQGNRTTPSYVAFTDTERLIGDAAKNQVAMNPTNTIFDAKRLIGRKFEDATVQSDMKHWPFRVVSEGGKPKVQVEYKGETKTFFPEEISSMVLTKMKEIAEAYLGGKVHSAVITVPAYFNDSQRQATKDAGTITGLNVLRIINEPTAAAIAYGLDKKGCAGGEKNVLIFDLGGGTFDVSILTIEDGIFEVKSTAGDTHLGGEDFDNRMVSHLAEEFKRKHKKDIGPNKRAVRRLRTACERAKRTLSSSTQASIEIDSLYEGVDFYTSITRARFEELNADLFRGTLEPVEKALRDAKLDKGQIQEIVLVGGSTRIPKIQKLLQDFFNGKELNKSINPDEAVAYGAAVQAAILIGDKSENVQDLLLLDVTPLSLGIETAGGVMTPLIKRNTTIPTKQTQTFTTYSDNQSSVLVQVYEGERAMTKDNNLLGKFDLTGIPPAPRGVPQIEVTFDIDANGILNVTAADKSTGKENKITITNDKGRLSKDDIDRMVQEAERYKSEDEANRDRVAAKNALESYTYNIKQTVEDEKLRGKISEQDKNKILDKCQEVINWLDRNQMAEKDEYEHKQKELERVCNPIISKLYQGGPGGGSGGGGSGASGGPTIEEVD

[8] = molecular target: Heat shock-related 70 kDa protein 2 (Homo sapiens) (UniProt P54652); assay: Binding affinity to HSPA2 in human Jurkat cells at 150 uM followed by UV irradiation for 30 mins with Wood's glass filtered medium pressure mercury arc light prior to cell lysis measured after denaturing wash by LC-MS/MS based pull down assay
Summary of the method: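 Silver-stained bands from cells irradiated before lysis were excised, destained, reduced with 10 mM DTT, alkylated with 50 mM iodoacetamide and digested with trypsin overnight. Peptides were extracted in 1% TFA/50% acetonitrile. Nano-C18 LC used a 2–50% acetonitrile gradient with 0.1% formic acid over 50 min at 260 nL/min, followed by MS/MS identification.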

Sequence of Casein kinase II subunit beta (Homo sapiens) (P67870 whole entry): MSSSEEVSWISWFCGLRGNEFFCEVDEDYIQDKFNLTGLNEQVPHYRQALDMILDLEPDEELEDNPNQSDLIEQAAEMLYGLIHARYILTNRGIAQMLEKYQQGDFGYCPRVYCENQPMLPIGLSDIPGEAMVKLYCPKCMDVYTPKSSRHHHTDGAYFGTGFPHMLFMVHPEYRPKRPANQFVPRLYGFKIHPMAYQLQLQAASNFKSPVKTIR

O=C(CCCC[C@@H]1SC[C@@H]2NC(=O)N[C@@H]21)NCCOCCOCCNC(=O)COc1cc(O)c2c(=O)c(O)c(-c3ccc(O)c(O)c3)oc2c1
active: Activity [1] | inhibition [2] | Activity [3] | Activity [4] | Activity [5] | Activity [6] | Activity [7] | Activity [8]

— ChEMBL document CHEMBL2062417, “Biotinylated quercetin as an intrinsic photoaffinity proteomics probe for the identification of quercetin target proteins” (Bioorg Med Chem, 2011)
